Assay [1] has as its target T1, Glycylpeptide N-tetradecanoyltransferase 1 (Homo sapiens, UniProt P30419).
T1 sequence (P30419 whole entry): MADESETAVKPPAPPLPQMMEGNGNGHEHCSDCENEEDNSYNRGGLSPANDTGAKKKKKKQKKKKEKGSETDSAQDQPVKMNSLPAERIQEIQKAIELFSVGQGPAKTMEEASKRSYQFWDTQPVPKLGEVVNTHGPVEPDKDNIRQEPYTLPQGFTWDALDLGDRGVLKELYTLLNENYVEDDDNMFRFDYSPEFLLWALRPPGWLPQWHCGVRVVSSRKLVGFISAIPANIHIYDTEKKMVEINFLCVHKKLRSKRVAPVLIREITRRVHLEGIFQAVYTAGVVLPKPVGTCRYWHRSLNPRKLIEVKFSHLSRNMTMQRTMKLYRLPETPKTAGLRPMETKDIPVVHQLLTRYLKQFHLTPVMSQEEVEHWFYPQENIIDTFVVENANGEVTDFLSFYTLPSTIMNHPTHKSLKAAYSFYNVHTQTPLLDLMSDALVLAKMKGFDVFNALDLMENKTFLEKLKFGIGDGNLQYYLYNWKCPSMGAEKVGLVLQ
As to the kind of experiment: Inhibition of human N-myristoyltransferase 1 using human pp60Src92-16 amino acids) as substrate. The following applies: read-out: Ki(app).

Assay [2] can be described thus: Inhibition of Plasmodium vivax recombinant N-myristoyltransferase using human pp60Src92-16 amino acids) as substrate. The following applies: for Ki: read-out: Ki(app). The method, boiled down:
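Recombinant P. vivax NMT in a 96-well fluorogenic NMT assay. Values are reported as apparent Ki, mean ± SD from duplicates.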

In assay [3] the target is T2, Glycylpeptide N-tetradecanoyltransferase 2 (Homo sapiens, UniProt O60551).
T2 sequence (O60551 whole entry): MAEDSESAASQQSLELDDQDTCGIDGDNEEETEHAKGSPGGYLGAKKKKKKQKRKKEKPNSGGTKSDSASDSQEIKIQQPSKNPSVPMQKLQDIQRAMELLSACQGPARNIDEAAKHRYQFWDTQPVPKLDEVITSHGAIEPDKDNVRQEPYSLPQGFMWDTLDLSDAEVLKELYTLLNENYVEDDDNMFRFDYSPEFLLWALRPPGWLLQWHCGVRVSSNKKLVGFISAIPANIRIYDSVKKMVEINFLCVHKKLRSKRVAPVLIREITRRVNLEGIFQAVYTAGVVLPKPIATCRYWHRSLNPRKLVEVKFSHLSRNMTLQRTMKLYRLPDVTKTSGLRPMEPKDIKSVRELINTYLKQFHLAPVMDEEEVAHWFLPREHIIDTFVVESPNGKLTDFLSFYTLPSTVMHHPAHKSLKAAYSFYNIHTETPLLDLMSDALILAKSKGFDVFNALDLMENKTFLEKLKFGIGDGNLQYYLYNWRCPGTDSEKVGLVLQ
As to the kind of experiment: Inhibition of human N-myristoyltransferase 2 using human pp60Src92-16 amino acids) as substrate. The following applies: read-out: Ki(app). The method in brief:
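Recombinant human NMT2 was tested in a fluorogenic plate assay adapted from a published NMT method. Apparent Ki values are the mean ± SD of duplicates.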

Molecules are shown by their SMILES. Where only a bound is given, the exact number is not on record here.

As for `CCCCc1c(C)nc2ccccc2c1SCCC#N`, the Ki in assay [1] was above 100 µM; in assay [2], 2.46 µM; in assay [3], above 100 µM.

For `CCCCc1c(C)nc2ccc(Br)cc2c1SCCC#N`, the Ki is above 100 µM in assay [1], 21.6 µM in assay [2] and above 100 µM in assay [3].

Regarding `CCCCc1c(C)nc2ccc(OC)cc2c1SCCC#N`, the Ki in assay [3] was determined as 11.4 µM.

Usually IC50 stands for the concentration at which inhibition is half-maximal. With `COc1ccc(CNc2sc3c(c2C#N)CC(C)(C)OC3)cc1`, in assay [2], the IC50 stood at 26.4 µM.

Turning to `CCc1ccc2c(c1)S(=O)(=O)C(C(F)(F)F)CO2` (stereo not drawn), the IC50 in assay [2] was determined as 11.4 µM.

`CCN(CC)Cc1c(O)ccc2ccccc12`: the IC50 in assay [2] was 26.3 µM.

On to `CCc1c(C)nc2ccc(OC)cc2c1SCCC#N`, for which the Ki in assay [2] was found to be 3.23 µM; in assay [3] it was 23.2 µM.

`COc1ccc2nc(C)cc(SCCC#N)c2c1`: the Ki in assay [1], in assay [2] and in assay [3] was above 100 µM in each case.

For `CCOC(=O)c1cnc2ccc(OC)cc2c1SCCC#N`, the Ki in assay [2] was 4.74 µM.

For the compound `CCOC(=O)c1cnc2ccccc2c1SCCC#N`, the results for the Ki in assay [1], in assay [2] and in assay [3] were above 100 µM, 24.4 µM and above 100 µM, respectively.

Regarding `CCOC(=O)c1c(C)nc2ccccc2c1SCCC#N`, the Ki in assay [2] is 24.4 µM; in assay [3], 41.5 µM.

`CCOC(=O)c1c(CC)nc2ccccc2c1SCCC#N`: the Ki in assay [1] worked out at 47.9 µM; in assay [2] it was 60.6 µM; in assay [3], 94.2 µM.

For the compound `CCCc1nc2ccccc2c(SCCC#N)c1C(=O)OCC`, the Ki in assay [1], in assay [2] and in assay [3] was above 100 µM throughout.

For the compound `C#CCCSc1c(CCCC)c(C)nc2ccc(OC)cc12`, the results for the Ki in assay [1], in assay [2] and in assay [3] were above 100 µM, 11.6 µM and above 100 µM, respectively.

With `CCCCc1c(C)nc2ccc(OC)cc2c1SCCCC#N`, the Ki in assay [1] amounted to 47.6 µM; in assay [2] it was 35.2 µM; in assay [3], 46.1 µM.

As for `CCCCc1c(C)nc2ccc(OC)cc2c1SCC#N`, in assay [2], the Ki is above 100 µM.

In the case of `CCCCc1c(C)nc2ccc(OC)cc2c1SCCCO`, the Ki in assay [1] was above 100 µM; in assay [2], 17.4 µM; in assay [3], above 100 µM.

As to `CCCCc1c(C)nc2ccc(OC)cc2c1SCCc1ccccc1`, in assay [2], the Ki is above 100 µM.

Consider `CCOC(=O)c1c(C)nc2ccccc2c1NCC#N`, for which the Ki in assay [2] is above 100 µM.

As for `CCOC(=O)c1cnc2ccc(F)cc2c1SCCC#N`, the Ki worked out at 7.77 µM in assay [2] and 37.5 µM in assay [3].

Take `CCOC(=O)c1cnc2ccc(C)cc2c1SCCC#N`: the Ki in assay [2] is 6.97 µM; in assay [3] it was above 100 µM.

On to `CCOC(=O)c1cnc2ccc(Cl)cc2c1SCCC#N`, for which the Ki in assay [1] is above 100 µM; in assay [2], 10.4 µM; in assay [3], above 100 µM.

For the compound `CCOC(=O)c1cnc2ccc(C(C)=O)cc2c1SCCC#N`, the Ki in assay [2] was above 100 µM.

Consider `CCOC(=O)c1cnc2ccc(C(C)O)cc2c1SCCC#N` (stereo not drawn), for which the Ki in assay [2] is above 100 µM.

The values are drawn from ChEMBL document CHEMBL2034847, “Discovery of Plasmodium vivax N-myristoyltransferase inhibitors: screening, synthesis, and structural characterization of their binding mode” (J Med Chem, 2012).
